Data taken from ChEMBL document CHEMBL1122485, “Antibacterially active substituted anilides of carboxylic and sulfonic acids” (1983).
In brackets after ≈: the same amount, converted by molar mass.

How the values were obtained:
Staphylococcus aureus [1] = test: Bactericidal activity against Staphylococcus aureus ATCC 6538 at 10 ppm concentration; - = Negative; assay type: functional, organism-based
Procedure, shortened: (§1)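 S. aureus was inoculated at 10⁷/mL into 10 mL nutrient broth with 10 ppm compound. Those tubes were centrifuged (10000g, 10 min), resuspended in sterile diluent and streaked onto nutrient agar. Colonies after 48 h at 30 °C meant bacteriostatic; none meant bactericidal.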

Staphylococcus aureus [2] = test: Minimum inhibitory concentration against staphylococcus aureus ATCC 6538; assay type: functional
Procedure, shortened: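 Agar dilution: 1% stocks in 95% ethanol or water, serially diluted into nutrient agar (pH 6.8) to 1000, 100, 10 and 1 ppm. Plates were dried 30 min at 37 °C and spotted with ten drops of 24-h nutrient broth culture. Incubation was 48 h at 37 °C, in duplicate, with hexachlorophene as standard. MIC was the lowest level with no growth of any inoculum on either dish.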

[3] = tested on: Lactiplantibacillus plantarum; test: Activity at 10 ppm against Lactobacillus plantarum; x=Effective; assay type: functional, organism-based
Procedure, shortened: (§2)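 Gram-positive panel on nutrient agar containing compound at 10, 1.0 and 0.1 ppm, duplicate plates. Six 15-µL drops per species, each holding 10⁷ vegetative cells (10⁶ for L. plantarum). Hexachlorophene and no-compound plates were run alongside. Plates were incubated 5 days at 30 °C and scored for growth. MIC was taken as the lowest level with no colonies on either plate.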

Staphylococcus aureus [4] = test: Bacteriostatic activity against Staphylococcus aureus ATCC 6538 at 10 ppm concentration; + =Positive; assay type: functional, organism-based; procedure, shortened: as §1
Staphylococcus aureus [5] = test: Activity at 10 ppm against Staphylococcus aureus ATCC 6538; x=Effective; assay type: functional, organism-based
Enterococcus faecalis [6] = test: Activity at 10 ppm against Streptococcus faecalis; x=Effective; assay type: functional, organism-based; procedure, shortened: as §2
Bacillus cereus [7] = test: Activity at 10 ppm against Bacillus cereus NRRL 3711; x=Effective; assay type: functional, organism-based; procedure, shortened: as §2
Staphylococcus aureus [8] = test: Bactericidal activity against Staphylococcus aureus ATCC 6538 at >10 ppm concentration; - = Negative; assay type: functional, organism-based
Staphylococcus aureus [9] = test: Bacteriostatic activity against Staphylococcus aureus ATCC 6538 at >10 ppm concentration; - = Negative; assay type: functional, organism-based
Staphylococcus aureus [10] = test: Bacteriostatic activity against Staphylococcus aureus ATCC 6538 at 10 ppm concentration; - = Negative; assay type: functional, organism-based; procedure, shortened: as §1
Staphylococcus aureus [11] = test: Bactericidal activity against Staphylococcus aureus ATCC 6538 at 10 ppm concentration; + =Positive; assay type: functional, organism-based; procedure, shortened: as §1
Bacillus cereus [12] = test: Activity at 10 ppm against Bacillus cereus NRRL 3711; d=A few resistant colonies grew; assay type: functional, organism-based; procedure, shortened: as §2
Staphylococcus aureus [13] = test: Activity at 1 ppm against Staphylococcus aureus ATCC 6538; x=Effective; assay type: functional, organism-based
Bacillus cereus [14] = test: Activity at 1 ppm against Bacillus cereus NRRL 3711; x=Effective; assay type: functional, organism-based; procedure, shortened: as §2
Enterococcus faecalis [15] = test: Activity at 1 ppm against Streptococcus faecalis; x=Effective; assay type: functional, organism-based; procedure, shortened: as §2
[16] = tested on: Lactiplantibacillus plantarum; test: Activity at 1 ppm against Lactobacillus plantarum; x=Effective; assay type: functional, organism-based; procedure, shortened: as §2
Staphylococcus aureus [17] = test: Bacteriostatic activity against Staphylococcus aureus ATCC 6538 at 1 ppm concentration; + =Positive; assay type: functional, organism-based
Staphylococcus aureus [18] = test: Bactericidal activity against Staphylococcus aureus ATCC 6538 at 1 ppm concentration; + =Positive; assay type: functional, organism-based
Staphylococcus aureus [19] = test: Bactericidal activity against Staphylococcus aureus ATCC 6538 at 10 ppm concentration; -=Negative; assay type: functional, organism-based; procedure, shortened: as §1
Bacillus cereus [20] = test: Activity at 10 ppm against Bacillus cereus NRRL 3711;* = Effective; assay type: functional, organism-based; procedure, shortened: as §2
[21] = tested on: Lactiplantibacillus plantarum; test: Activity at 10 ppm against Lactobacillus plantarum;* = Effective; assay type: functional, organism-based; procedure, shortened: as §2
Staphylococcus aureus [22] = test: Activity at 10 ppm against Staphylococcus aureus ATCC 6538;* = Effective; assay type: functional, organism-based
Staphylococcus aureus [23] = test: Bacteriostatic activity against Staphylococcus aureus ATCC 6538 at 10 ppm concentration; x=Effective; assay type: functional, organism-based; procedure, shortened: as §1
Enterococcus faecalis [24] = test: Activity against Streptococcus faecalis; xe=S. faecalis was inhibited at 10 p.p.m. but not at 1 ppm; assay type: functional, organism-based; procedure, shortened: as §2
Staphylococcus aureus [25] = test: Bactericidal activity against Staphylococcus aureus ATCC 6538 at 1 ppm concentration; - = Negative; assay type: functional, organism-based

Compound	Activity (Staphylococcus aureus [1])	MIC (Staphylococcus aureus [2]) [µg/mL]	Activity [3]	Activity (Staphylococcus aureus [4])	Activity (Staphylococcus aureus [5])	Activity (Enterococcus faecalis [6])	other results
CCCCCCC(=O)Nc1cc(Cl)cc(Cl)c1	Negative	1 (≈ 3.65 µM)	Concentration effective	Negative	Concentration effective	–	–
CCCc1ccc(S(=O)(=O)Nc2cc(Cl)ccc2O)cc1	Negative	1 (≈ 3.07 µM)	Concentration effective	Negative	Concentration effective	Concentration effective	Activity (Bacillus cereus [7]): Concentration effective
CCCCCCCCC(=O)Nc1cc(Cl)ccc1O	–	1 (≈ 3.52 µM)	–	–	–	–	Activity (Staphylococcus aureus [8]): Negative; Activity (Staphylococcus aureus [9]): Negative
CCCc1ccc(S(=O)(=O)Nc2ccc(Cl)c(Cl)c2)cc1	–	1 (≈ 2.9 µM)	Concentration effective	–	–	Concentration effective	Activity (Staphylococcus aureus [10]): Negative; Activity (Staphylococcus aureus [11]): Negative
CCCCCCCCC(=O)Nc1ccc(Cl)c([N+](=O)[O-])c1	Negative	1 (≈ 3.2 µM)	Concentration effective	Negative	–	–	Activity (Bacillus cereus [12]): A few resistant colonies grew
CCCCCCCC(=O)Nc1ccc(Cl)c([N+](=O)[O-])c1	Negative	1 (≈ 3.35 µM)	Concentration effective	–	–	–	Activity (Bacillus cereus [7]): Concentration effective; Activity (Staphylococcus aureus [10]): Negative
C=C(CCCCCCCC)C(=O)Nc1cc([N+](=O)[O-])ccc1O	–	1 (≈ 3.12 µM)	–	–	–	–	Activity (Staphylococcus aureus [13]): Concentration effective; Activity (Bacillus cereus [14]): Concentration effective; Activity (Enterococcus faecalis [15]): Concentration effective; Activity [16]: Concentration effective; Activity (Staphylococcus aureus [17]): Positive; Activity (Staphylococcus aureus [18]): Positive
CCCCCCCC(=O)Nc1ccc(Cl)c(Cl)c1	–	1 (≈ 3.47 µM)	Concentration effective	Negative	Concentration effective	–	Activity (Staphylococcus aureus [19]): Negative; Activity (Bacillus cereus [12]): A few resistant colonies grew
CCCCCCCC(=O)Nc1cc(Cl)cc(Cl)c1	Negative	1 (≈ 3.47 µM)	–	Negative	–	–	Activity (Bacillus cereus [20]): Concentration effective; Activity [21]: Concentration effective; Activity (Staphylococcus aureus [22]): Concentration effective
CCCCc1ccc(S(=O)(=O)Nc2ccc(Cl)c([N+](=O)[O-])c2)cc1	Negative	1 (≈ 2.71 µM)	Concentration effective	–	–	Concentration effective	Activity (Staphylococcus aureus [10]): Negative
CCCCc1ccc(S(=O)(=O)Nc2cc([N+](=O)[O-])ccc2O)cc1	Negative	10 (≈ 28.5 µM)	Concentration effective	Negative	Concentration effective	–	Activity (Bacillus cereus [7]): Concentration effective
O=[N+]([O-])c1cc(NS(=O)(=O)c2ccc(Cl)c(Cl)c2)ccc1Cl	Negative	1 (≈ 2.62 µM)	Concentration effective	Negative	–	Concentration effective	–
C=C(CCCCC)C(=O)Nc1cc(Cl)cc(Cl)c1	Negative	1 (≈ 3.49 µM)	Concentration effective	Negative	Concentration effective	–	Activity (Bacillus cereus [12]): A few resistant colonies grew
C=C(CCCCCC)C(=O)Nc1cc(Cl)cc(Cl)c1	Negative	1 (≈ 3.33 µM)	Concentration effective	Negative	Concentration effective	–	–
CCCCCCCCCC(=O)Nc1cc([N+](=O)[O-])ccc1O	Negative	1 (≈ 3.24 µM)	–	Negative	–	–	Activity (Staphylococcus aureus [23]): Concentration effective
CCCCCCCC(=O)Nc1cc([N+](=O)[O-])ccc1O	Negative	1 (≈ 3.57 µM)	Concentration effective	–	Concentration effective	Concentration effective	Activity (Bacillus cereus [7]): Concentration effective; Activity (Staphylococcus aureus [4]; Bacteria): Negative
O=S(=O)(Nc1ccc(Cl)c(Cl)c1)c1ccc(Cl)c(Cl)c1	Negative	1 (≈ 2.69 µM)	Concentration effective	Negative	Concentration effective	Concentration effective	Activity (Bacillus cereus [7]): Concentration effective
C=C(CCCCCCC)C(=O)Nc1cc([N+](=O)[O-])ccc1O	–	1 (≈ 3.26 µM)	–	–	–	–	Activity (Staphylococcus aureus [13]): Concentration effective; Activity (Enterococcus faecalis [24]): Inhibited at 10ppm but not at 1ppm; Activity (Staphylococcus aureus [25]): Negative; Activity (Bacillus cereus [14]): Concentration effective; Activity [16]: Concentration effective; Activity (Staphylococcus aureus [17]): Negative
C=C(CCCCCC)C(=O)Nc1cc([N+](=O)[O-])ccc1O	Negative	1 (≈ 3.42 µM)	Concentration effective	Negative	Concentration effective	Concentration effective	Activity (Bacillus cereus [7]): Concentration effective
Cc1ccc(C(=O)Nc2ccc(Cl)c(Cl)c2)cc1	–	1000 (≈ 3570 µM)	–	–	–	–	–
CCCCCCC(=O)Nc1cc([N+](=O)[O-])ccc1O	–	10 (≈ 37.6 µM)	–	–	–	–	–
